Measured values: ChEMBL document CHEMBL1125363, “Novel piperidine sigma receptor ligands as potential antipsychotic drugs” (J Med Chem, 1992)

Legend:
[1] = molecular target: T1, Serotonin 2 (5-HT2) receptor (Mus musculus, UniProt Q02152+P34968+P35363); assay: In vitro binding affinity for serotonin 5-hydroxytryptamine (5-HT) 2 receptors; format: protein assay
D(2) dopamine receptor [2] = molecular target: T2, D(2) dopamine receptor (Mus musculus, UniProt P61168); assay: In vitro binding affinity towards dopamine receptor D2
T2 sequence (P61168 whole entry): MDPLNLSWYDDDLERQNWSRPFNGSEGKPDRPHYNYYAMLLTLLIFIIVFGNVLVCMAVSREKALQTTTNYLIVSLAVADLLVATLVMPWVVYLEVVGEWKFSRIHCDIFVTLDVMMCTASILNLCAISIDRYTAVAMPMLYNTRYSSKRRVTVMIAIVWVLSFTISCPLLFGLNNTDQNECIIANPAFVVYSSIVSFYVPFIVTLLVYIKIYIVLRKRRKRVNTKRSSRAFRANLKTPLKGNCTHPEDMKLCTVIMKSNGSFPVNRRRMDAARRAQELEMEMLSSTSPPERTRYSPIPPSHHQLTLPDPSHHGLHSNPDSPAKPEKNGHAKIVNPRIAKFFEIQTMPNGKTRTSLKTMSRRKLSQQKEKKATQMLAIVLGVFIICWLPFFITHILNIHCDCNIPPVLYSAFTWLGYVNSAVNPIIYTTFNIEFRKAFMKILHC

[3] = molecular target: Sigma non-opioid intracellular receptor 1 (Mus musculus, UniProt O55242); assay: In vitro binding affinity for the mouse sigma opioid receptor
Sequence of Sigma non-opioid intracellular receptor 1 (O55242 whole entry): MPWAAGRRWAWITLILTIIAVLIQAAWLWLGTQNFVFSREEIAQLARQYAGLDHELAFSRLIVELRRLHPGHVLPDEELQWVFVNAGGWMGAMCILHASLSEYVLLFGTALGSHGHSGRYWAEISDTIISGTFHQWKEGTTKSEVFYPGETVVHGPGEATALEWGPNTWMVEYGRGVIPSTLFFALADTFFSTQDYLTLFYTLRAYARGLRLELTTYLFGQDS

Mus musculus [4] = organism: Mus musculus; assay: (§1) Oral potency by using Anti aggression test; format: functional
In short: (§2)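 Mice were held in prolonged isolation, then exposed to intruders. The aggressive response was scored after oral dosing of the test compound. Potency is the ED50 in mg/kg po.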

Mus musculus [5] = organism: Mus musculus; assay: Oral potency tested by using anti-mescaline test; format: functional
In short: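 Mice; mescaline was given to evoke hallucinogen-type behaviour, and the test compound was dosed orally to antagonise it. Potency is the ED50 in mg/kg po. Some ED50s are the average of three measurements.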

Mus musculus [6] = organism: Mus musculus; assay: Oral potency tested using apomorphine induced climbing test; format: functional
Rattus norvegicus [7] = organism: Rattus norvegicus; assay: Oral potency tested using 5HTP induced head twitch test; format: functional
Mus musculus [8] = organism: Mus musculus; assay: Oral potency by using Anti aggression test
Rattus norvegicus [9] = organism: Rattus norvegicus; assay: The compound was tested for blocking the rotation induced by (+)-SKF 10047 in brain-lesioned rats.; format: functional
In short: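 Rats with brain lesions were challenged with (+)-SKF 10047 to induce rotation. The test compound was given orally to block rotation. Reported as the ED50 in mg/kg po.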

D(2) dopamine receptor [10] = molecular target: T2, D(2) dopamine receptor; assay: The compound was tested in vitro for its binding affinity towards Dopamine receptor D2
[11] = molecular target: T1, Serotonin 2 (5-HT2) receptor; assay: The compound was tested in vitro for its binding affinity towards 5-hydroxytryptamine 2 receptor; format: protein assay
D(1A) dopamine receptor = D(1A) dopamine receptor (Mus musculus, UniProt Q61616); assay: The compound was tested in vitro for its binding affinity towards dopamine receptor D1
Sequence of D(1A) dopamine receptor (Q61616 whole entry): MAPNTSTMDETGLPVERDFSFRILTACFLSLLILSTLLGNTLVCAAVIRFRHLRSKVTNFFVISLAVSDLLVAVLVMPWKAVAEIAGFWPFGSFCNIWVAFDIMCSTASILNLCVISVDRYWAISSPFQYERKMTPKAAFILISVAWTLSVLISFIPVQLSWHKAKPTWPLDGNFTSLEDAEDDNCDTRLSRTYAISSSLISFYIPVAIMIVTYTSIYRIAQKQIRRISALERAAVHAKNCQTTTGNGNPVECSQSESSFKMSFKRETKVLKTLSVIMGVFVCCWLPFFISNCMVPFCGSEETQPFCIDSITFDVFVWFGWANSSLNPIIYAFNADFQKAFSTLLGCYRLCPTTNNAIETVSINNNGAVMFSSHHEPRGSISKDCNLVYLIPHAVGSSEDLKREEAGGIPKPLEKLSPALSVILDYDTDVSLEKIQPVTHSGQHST

[12] = as §1; format: functional; in short: as §2

Row | Structure (SMILES) | Ki [1] | IC50 (D(2) dopamine receptor [2]) | Ki [3] | ED50 (Mus musculus [4]) | ED50 (Mus musculus [5]) | ED50 (Mus musculus [6]) | ED50 (Rattus norvegicus [7]) | ED50 (Mus musculus [8]) | ED50 (Rattus norvegicus [9]) | IC50 (D(2) dopamine receptor [10]) | Ki [11] | Ki (D(1A) dopamine receptor) | ED50 [12]
1 | CC(C)(C)c1ccc(OCC2CCN(CC3CC3)CC2)cc1 | > 1000 nM | 3150 nM | 14 nM | > 30 mg/kg | < 30 mg/kg | > 30 mg/kg |  |  |  |  |  |  | 
2 | O.O=C(CC1CCN(Cc2ccccc2)CC1)c1ccc(F)cc1.O=C(O)/C=C\C(=O)O | 20 nM | 1550 nM | 1 nM | 8.6 mg/kg | 4.8 mg/kg | 18 mg/kg | 2.8 mg/kg |  |  |  |  |  | 
3 | Br.O=C(CC1CCN(CC2CC2)CC1)c1ccc(F)cc1 | 15 nM |  | 10 nM |  | 0.35 mg/kg | 15 mg/kg | 1.8 mg/kg | 1.9 mg/kg | 2.4 mg/kg |  |  |  | 
4 | Fc1ccc(SCC2CCN(CCC3CC3)CC2)cc1 |  |  | 5 nM |  | > 10 mg/kg |  |  |  |  | 1700 nM | 53 nM |  | 
5 | N#Cc1ccc(C(=O)CC2CCN(CC3CC3)CC2)cc1.O=C(O)/C=C/C(=O)O | > 10000 nM | > 10000 nM | 11 nM |  | 0.8 mg/kg | > 90 mg/kg | 22.3 mg/kg |  | 5.3 mg/kg |  |  | > 10000 nM | 0.44 mg/kg
